Data set [1] has as its target Trace amine-associated receptor 1 (Mus musculus) (UniProt Q923Y8). Put plainly: Agonist activity at mouse TAAR1 receptor expressed in HEK293 cells after 30 mins relative to control. Type of data set: functional, cell-based.
For data set [2], the target named is Trace amine-associated receptor 1 (Rattus norvegicus, UniProt Q923Y9). The experiment in a line: Agonist activity at rat TAAR1 receptor expressed in HEK293 cells after 30 mins. The format is functional, cell-based.
The target of data set [3] is Trace amine-associated receptor 1 (Rattus norvegicus) (UniProt Q923Y9). The experiment in a line: Agonist activity at rat TAAR1 receptor expressed in HEK293 cells after 30 mins relative to control. Type of data set: functional, cell-based.
The target of data set [4] is T1, Trace amine-associated receptor 1 (Homo sapiens, UniProt Q96RJ0).
T1 sequence (Q96RJ0 whole entry): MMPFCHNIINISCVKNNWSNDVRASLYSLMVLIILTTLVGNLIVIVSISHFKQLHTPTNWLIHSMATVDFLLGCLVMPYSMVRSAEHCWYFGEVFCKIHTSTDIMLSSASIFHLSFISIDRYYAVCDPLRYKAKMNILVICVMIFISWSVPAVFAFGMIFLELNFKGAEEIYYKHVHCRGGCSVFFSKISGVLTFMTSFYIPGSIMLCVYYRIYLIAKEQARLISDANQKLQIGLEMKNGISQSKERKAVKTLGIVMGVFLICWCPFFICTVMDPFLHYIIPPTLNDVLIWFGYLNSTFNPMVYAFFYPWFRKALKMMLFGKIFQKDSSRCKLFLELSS
Put plainly: Displacement of (S)-4-(2,4-difluorophenyl-3-tritio) -4,5-dihydro-2-oxazolamine from human TAAR1 receptor expressed in HEK293 cells after 90 mins by beta counting analysis. The format is cell-based.

Data set [5] addresses Trace amine-associated receptor 1 (Mus musculus, UniProt Q923Y8). Put plainly: Agonist activity at mouse TAAR1 receptor expressed in HEK293 cells after 30 mins. The format is functional, cell-based.
The test system of another data set is CHL. Put plainly: Selectivity ratio of Ki for human adrenergic alpha2A receptor expressed in CHL cells to Ki for human TAAR1 receptor. The format is cell-based.
A further data set has as its system Liver. Put plainly: Intrinsic clearance in mouse liver microsomes assessed per mg protein. Type of data set: ADME, Microsome.
A short description of data set [6]: Clearance in mouse at 5 mg/kg, iv. Also on record: dose 5 mg/kg, route intravenous. To be noted: in vivo. The format is ADME, organism-based.
Data set [7] is described as follows: Cmax in rat at 3.8 mg/kg, po. Type of data set: ADME, organism-based. Also on record: dose 3.8 mg/kg, route oral. To be noted: in vivo.
Data set [8] in a line: Half life in mouse at 10 mg/kg, po. The format is ADME, organism-based. More on the design: dose 10 mg/kg, route oral. The conditions noted are these: in vivo.
Data set [9] can be described thus: Thermodynamic solubility of the compound at pH 6.5. The format is physicochemical. To be noted: buffer, read-out: Therm_solubility. In outline:
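Thermodynamic solubility determined using solid material, with the final pH being 6.5; value expressed in µg/ml.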

Data set [10] can be described thus: Half life in rat at 3.8 mg/kg, po. The format is ADME, organism-based. More on the design: dose 3.8 mg/kg, route oral. The conditions noted are these: in vivo.
Data set [11] can be described thus: Oral bioavailability in mouse at 10 mg/kg. To be noted: in vivo. The format is ADME, organism-based.
The nature of data set [12]: Fraction unbound in mouse plasma. The format is ADME, cell-free.
Data set [13] in a line: Volume of distribution at steady state in rat at 4.8 mg/kg, iv. Type of data set: ADME, organism-based. More on the design: dose 4.8 mg/kg, route intravenous. To be noted: in vivo, read-out: Vdss.
For data set [14], the system named is Liver microsomes. Put plainly: Intrinsic clearance in human liver microsomes assessed per mg protein. Type of data set: ADME, Microsome. For orientation: Liver microsomes are a subcellular fraction often used to study metabolism.
Data set [15] is described as follows: Ratio of drug level in brain to plasma in rat at 4.8 mg/kg, iv. Type of data set: ADME, organism-based. Also on record: dose 4.8 mg/kg, route intravenous. To be noted: brain and plasma, read-out: BPR.
Data set [16] is described as follows: Permeability of the compound by PAMPA assay. The format is ADME. To be noted: read-out: permeability.
Data set [17] in a line: Oral bioavailability in rat at 3.8 mg/kg. Type of data set: ADME, organism-based. To be noted: in vivo.
Data set [18] is described as follows: Dissociation constant, pKa of the compound. Type of data set: physicochemical.
Data set [19] is described as follows: Cmax in mouse at 10 mg/kg, po. The format is ADME, organism-based. Also on record: dose 10 mg/kg, route oral. To be noted: in vivo.
A short description of data set [20]: Fraction unbound in rat plasma. The format is ADME, cell-free.
Data set [21] concerns Liver microsomes. The experiment in a line: Intrinsic clearance in rat liver microsomes assessed per mg protein. The format is ADME, Microsome.
Data set [22] can be described thus: Ratio of drug level in brain to plasma in mouse at 5 mg/kg, iv. More on the design: dose 5 mg/kg, route intravenous. The conditions noted are these: brain and plasma, read-out: BPR. Type of data set: ADME, organism-based.
Data set [23] is described as follows: Volume of distribution at steady state in mouse at 5 mg/kg, iv. The format is ADME, organism-based. To be noted: in vivo, read-out: Vdss. Also on record: dose 5 mg/kg, route intravenous.
The test system of the next data set is Rattus norvegicus. The experiment in a line: Inhibition of cocaine-induced hyperlocomotion in po dosed Wistar rat assessed as reduction in locomotor activity after 30 mins. Type of data set: functional, organism-based. In outline:
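Rats were pretreated orally with several doses of test compound. Hyperlocomotion was then induced with cocaine at 20 mg/kg i.p., and the reduction in locomotor activity was recorded.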

Data set [24] can be described thus: Lipophilicity, log D of the compound. Type of data set: physicochemical. The conditions noted are these: octanol/water. The method in brief:
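Distribution coefficient (logD) measured at pH 7.4.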

The nature of data set [25]: Clearance in rat at 4.8 mg/kg, iv. Type of data set: ADME, organism-based. More on the design: dose 4.8 mg/kg, route intravenous. To be noted: in vivo.

In brackets after ≈: the same amount, converted by molar mass.

Chain of Trace amine-associated receptor 1 (Mus musculus, UniProt Q923Y8) (Q923Y8 whole entry): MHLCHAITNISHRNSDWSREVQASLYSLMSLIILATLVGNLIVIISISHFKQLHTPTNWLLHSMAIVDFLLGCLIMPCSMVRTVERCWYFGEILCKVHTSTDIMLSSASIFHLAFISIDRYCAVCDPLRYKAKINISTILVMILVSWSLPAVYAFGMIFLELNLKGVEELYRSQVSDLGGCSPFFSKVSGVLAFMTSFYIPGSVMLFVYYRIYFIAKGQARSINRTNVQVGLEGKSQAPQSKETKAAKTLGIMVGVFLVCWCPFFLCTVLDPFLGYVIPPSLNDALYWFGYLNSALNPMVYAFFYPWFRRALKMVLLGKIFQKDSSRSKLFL
Chain of Trace amine-associated receptor 1 (Mus musculus) (Q923Y8 whole entry): as above
Chain of Trace amine-associated receptor 1 (Rattus norvegicus) (Q923Y9 whole entry): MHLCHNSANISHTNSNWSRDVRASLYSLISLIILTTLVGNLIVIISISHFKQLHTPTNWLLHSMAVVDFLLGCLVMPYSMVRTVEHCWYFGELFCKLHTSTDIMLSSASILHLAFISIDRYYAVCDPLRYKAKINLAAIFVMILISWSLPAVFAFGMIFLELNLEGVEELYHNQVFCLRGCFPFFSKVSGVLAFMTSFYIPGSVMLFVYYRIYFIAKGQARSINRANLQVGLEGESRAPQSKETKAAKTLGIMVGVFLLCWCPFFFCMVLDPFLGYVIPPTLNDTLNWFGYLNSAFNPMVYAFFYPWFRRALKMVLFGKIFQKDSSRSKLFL
Chain of Trace amine-associated receptor 1 (Rattus norvegicus, UniProt Q923Y9) (Q923Y9 whole entry): as above

Regarding `COc1cccc(N(Cc2cnc[nH]2)C(C)C)n1`, the results for the Emax in data set [1] and in data set [3] were 35% and 18%, respectively. For the same compound, the EC50 (commonly the concentration that produces a half-maximal response) in [2] amounted to 25 nM.

On to `c1ccc2c(c1)CCCN2Cc1cnc[nH]1`, for which the Ki (in general, a measure of affinity in units of concentration, obtained from inhibition or displacement) in [4] came to 12 nM.

Consider `CC(C)N(Cc1cnc[nH]1)c1ccccc1`, for which the maximal response (Emax) (in general, the greatest response seen or fitted, relative to the assay's reference) in data set [1] stood at 45%; in data set [3], 34%. For the same compound, the 50% effective concentration (EC50) in data set [5] came out at 28 nM; in [2], 7.3 nM.

Consider `CC(C)N(Cc1cnc[nH]1)c1cc(Cl)cc(Cl)c1`, for which the Ki in data set [4] amounted to 4 nM. The Ratio Ki in the data set on CHL amounted to 37.

As to `CC(C)N(Cc1cnc[nH]1)c1ccc(Cl)cc1`, the CLint in the data set on Liver amounted to 17.5 µL/min/mg; with Liver microsomes [14] it was 18 µL/min/mg; with Liver microsomes [21], 70 µL/min/mg. In addition, the figures for the clearance in data set [6] and in data set [25] were 24 mL/min/kg and 40 mL/min/kg, respectively. For the same compound, the results for the Emax in [1] and in data set [3] were 26% and 24%, respectively. The Cmax (in general, the peak of the concentration-time curve) in data set [7] worked out at 519 ng/mL; in data set [19] it was 1740 ng/mL. For the same compound, the results for the half-life in [8] and in data set [10] were 1.8 h and 1 h, respectively. The solubility thermodynamic in data set [9] was 97 µg/mL (≈ 388 µM). The bioavailability (commonly dose-corrected exposure relative to a reference, in per cent) came to 86% in data set [11] and 66% in data set [17]. Moreover, the fraction unbound (commonly the share of the substance not bound to proteins or other matrix) in [12] was determined as 0.08; in data set [20], 0.06. For the same compound, the Vd in [13] stood at 4.1 L/kg; in data set [23], 2 L/kg. Besides, the values for the Kp in [15] and in [22] were 6.6 and 0.6, respectively. For the same compound, in [16], the Papp was determined as 2.7 ×10⁻⁶ cm/s. Also, in data set [2], the EC50 stood at 25 nM. In addition, the pKa (in general, the negative logarithm of the acid dissociation constant) in [18] worked out at 3.5. For the same compound, the inhibition result in the data set with Rattus norvegicus is “Dose-dependent effect”. In addition, in data set [24], the pH-dependent lipophilicity (logD) (usually the decadic logarithm of the distribution of all forms, ionised or not, between an organic phase and buffer at a given pH) came to 3.3.

In data set [4], `c1ccc(NCc2ncc[nH]2)cc1` displayed a Ki of 4250 nM. The Ratio Ki in the data set on CHL is 0.2.

As for `c1ccc2c(c1)CCCN2Cc1c[nH]cn1`, in the data set on CHL, the Ratio Ki amounted to 4.

Consider `CC(C)N(Cc1cnc[nH]1)c1cccc(Cl)c1`, for which the Emax in data set [1] was determined as 50%; in data set [3] it was 22%. In addition, the EC50 was 10 nM in [5] and 27 nM in data set [2].

Take `c1ccc(CC2=NCCN2)cc1` [TOLAZOLINE]: the affinity in data set [4], expressed as Ki, was 1640 nM. Moreover, the Ratio Ki in the data set on CHL turned out to be 0.06.

With `CN(Cc1ncc[nH]1)c1ccccc1`, the Ki in data set [4] worked out at 1270 nM. Besides, the Ratio Ki in the data set on CHL is 0.2.

In data set [4], `FC(F)(F)c1cccc(C(F)(F)F)c1Cc1ncc[nH]1` registered a Ki of 13300 nM.

In the case of `CC(C)N(Cc1ncc[nH]1)c1cccc(Cl)c1`, the Emax came out at 54% in [1] and 60% in data set [3]. Besides, the results for the EC50 in [5] and in data set [2] were 500 nM and 400 nM, respectively.

In turn, `Clc1cccc(Cl)c1Cc1ncc[nH]1` returned a Ki in data set [4] of 1390 nM. Further, in the data set on CHL, the Ratio Ki worked out at 0.7.

As for `COc1cccc(N(Cc2cnc[nH]2)C(C)C)c1`, the Emax in data set [1] is 55%; in [3], 25%. The EC50 in data set [5] is 72 nM; in [2], 61 nM.
